Our source for the Activity values is ChEMBL document CHEMBL3872233, “Topical Treatment of Leishmania tropica Infection Using (-)-α-Bisabolol Ointment in a Hamster Model: Effectiveness and Safety Assessment” (J Nat Prod, 2016).

In experiment [1] the test system is Leishmania tropica. In words: Antileishmanial activity against Leishmania tropica MHOM/MA/1988/LEM1314 promastigotes infected in Syrian hamster assessed as reduction in lesion thickness at 2 mg/kg administered intralesionally once daily on footpad for 3 weeks starting at week 7 post infection measured 1 week post last dose relative to control. Set-up: scale not given: the % may be the effect or the level left. It is filed as functional, organism-based. The procedure, abridged:
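L. tropica stationary-phase promastigotes (3 × 10^7 in 50 μL PBS) injected into the left hind footpad. Treatment began at week 7 (+75% footpad thickness) and ran daily for 21 days, n = 10/group. Routes were 50 mg ointment on the lesion (cetyl alcohol/lanolin/petrolatum base), gavage in olive oil, or intralesional meglumine antimoniate 2 mg SbV/kg. Lesion thickness was measured weekly against base-only ointment; sacrifice was 1 week after the last dose.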

Experiment [2] deals with Leishmania tropica. In words: Antileishmanial activity against Leishmania tropica MHOM/MA/1988/LEM1314 promastigotes infected in Syrian hamster assessed as reduction in parasite load in foodpad skin at 2 mg/kg administered intralesionally once daily on footpad for 3 weeks starting at week 7 post infection measured 1 week post last dose by qPCR analysis relative to control. The experiment is classed as functional, organism-based. Set-up: scale not given: the % may be the effect or the level left. Summed up: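 Hamsters were infected in the footpad and treated daily for 21 days from week 7 post-infection, n = 10/group, and sacrificed 1 week after the last dose. Footpad skin, liver and spleen DNA was assayed by L. tropica-specific TaqMan qPCR (chromosome 29 target), in triplicate with 50 ng DNA per 25 μL reaction. Load was interpolated from Ct on a calibration curve of promastigote DNA, relative to base-ointment controls.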

As for Meglumine antimoniate; Glucantime, the values for the Activity with Leishmania tropica [1] and in the experiment with Leishmania tropica [2] were 3.2% and 73%, respectively.
